Experiments:
[1] = system: Caco-2 cells; test: In vitro cytotoxicity; assay type: cell-based; conditions: for IC50: Homo sapiens, Caco-2, 48 h, read-out: IC50 Caco-2; for IC50 in Caco-2 cells, fold greater than 5-FU: MTT, 48 h
Method in brief: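 Caco-2 cells seeded at 5 × 10^3 per well and grown 24 h. Cells were exposed to a concentration gradient of test compound for 48 h. Medium was replaced with 20% MTT medium for 4 h at 37 °C, then formazan was dissolved in DMSO for 15 min. Absorbance was read at 490 nm and IC50 calculated.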

[2] = In vivo pharmacokinetics; design: species or system Sprague-Dawley rats; conditions: 8 mg/kg
Method in brief: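 Male Sprague-Dawley rats (200–220 g), 5 per group. Oral dosing was 20 mg/kg 5-FU equivalent; one group received 5-FU iv at 8 mg/kg for absolute bioavailability. Plasma was collected at set times. Samples were precipitated with methanol plus internal standard, dried under nitrogen at 37 °C and reconstituted in methanol:water 15:85. Prodrug and 5-FU were measured together by UPLC-MS/MS (C18, water/acetonitrile gradient, MRM).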

[3] = system: Kunming mice; test: In vivo safety evaluation; conditions: 40 mg/kg intragastrically, 7 d continuous
Method in brief: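 Male Kunming mice (18–22 g), nine in 3 groups, received PBS, 5-FU or test compound intragastrically at 40 mg/kg for 7 consecutive days. Duodenum, jejunum, ileum and colon (plus major organs) were fixed in 10% formalin, then embedded, dewaxed, stained and examined microscopically.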

[4] = Chemical stability in different pH hydrochloride and phosphate buffers at 37 °C; assay type: physicochemical; conditions: for half-life at 80 µg/ml: hydrochloride or phosphate buffer (PBS); for T1/2: pH 6.8, 37 °C, 80 µg/ml
Method in brief: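 Test compound at 80 µg/ml in pH 1.2, 6.8 or 7.4 solution, shaken at 37 °C. Samples were taken at 0, 0.083, 0.25, 0.5, 1, 2, 4, 8, 12, 24 and 48 h. Each sample was centrifuged at 13 000 rpm for 10 min and quantified by HPLC.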

[5] = Enzymatic stability in rat intestinal homogenates; assay type: in vitro ADME; conditions: Sprague-Dawley, intestinal homogenate
Method in brief: (§1)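 Matrices from Sprague-Dawley rats: plasma from orbital blood stored at −80 °C, and liver or intestine washed in saline, homogenised on ice at 1:3 tissue:saline, with cold-centrifuged supernatant used. Test compound at 80 µg/ml, shaken at 37 °C, sampled 0–48 h. Samples were quenched with methanol (1:3), vortexed 2 min and centrifuged 13 000 rpm for 10 min. Supernatant was analysed by HPLC.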

[6] = Enzymatic stability in rat hepatic homogenates; assay type: in vitro ADME; conditions: Sprague-Dawley, liver homogenate
Method in brief: as §1

[7] = Enzymatic stability in rat plasma; assay type: in vitro ADME; conditions: Sprague-Dawley
Method in brief: as §1

[8] = In situ single-pass intestinal perfusion study; assay type: in vivo, Sprague-Dawley (SD) rats; conditions: for absorption rate constant (Ka), fold higher than 5-FU / apparent permeability coefficient (Papp), fold higher than 5-FU: colon, 0.5 mM, rat
Method in brief: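 Sprague-Dawley rats (220–240 g) were anaesthetised with 20% urethane, and ileum and colon segments were cannulated. Segments were pre-perfused with blank MES buffer for 20 min, then with test compound at 0.5 mM in MES buffer. Inlet and outlet perfusate were collected and weighed at set times. Samples were methanol-precipitated (1:3) and analysed by HPLC. Ka and Papp were derived from concentrations, volumes, segment radius and length, and flow rate.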

[9] = system: Caco-2 cells; test: Caco-2 cell uptake study; assay type: cell-based; conditions: for Uptake in untreated cells (without butyric acid induction): cells without induction vs butyric acid-treated; for Caco-2 uptake, fold higher than 5-FU: drug concentration 1 mM, uptake time 10 min, butyric acid-induced cells
Method in brief: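 Caco-2 cells seeded in 24-well plates at 1 × 10^4 per well and grown 15 d. Medium was switched to butyric acid-containing medium on day 7 to induce MCT1. Uptake ran at 37 °C at set times and concentrations, with or without inhibitor at 2.5 mM. Cells were washed three times with cold PBS, collected in water and sonicated. Drug was measured by UPLC-MS/MS and normalised to BCA protein.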

[10] = system: Caco-2 monolayer; test: Caco-2 cell permeability; assay type: in vitro ADME; conditions: AP → BL transport
Method in brief: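 Caco-2 cells seeded on Transwell inserts at 1 × 10^4 per well. After the first week, medium contained butyric acid up to 21 d, and monolayers with TEER above 300 Ω cm2 were used. Monolayers were washed with 37 °C HBSS and equilibrated for 30 min. Drug was added apically with HBSS basolaterally. BL was sampled with replacement at 5–120 min, with or without inhibitor (2.5 mM). Samples were analysed by UPLC-MS/MS and Papp calculated.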

[11] = male, Sprague-Dawley, rat, plasma, iv

| SMILES | IC50 [1] [µM] | Fabs ([2]; i.v., rat (reference)) [%] | Cmax [2, 11] [ng/mL] | Tmax [2, 11] [min] | half-life [2, 11] [h] | Intestinal histology (duodenum, jejunum, ileum, colon; H&E) [3] | Systemic histology (heart, liver, spleen, lung, kidney; H&E) [3] | half-life at 80 µg/ml ([4]; pH 1.2) [h] | half-life at 80 µg/ml ([4]; pH 7.4) [h] | T1/2 [4] | half-life at 80 µg/ml [5] [h] | half-life at 80 µg/ml [6] [h] | half-life at 80 µg/ml [7] [h] | absorption rate constant (Ka), fold higher than 5-FU [8] [fold] | apparent permeability coefficient (Papp), fold higher than 5-FU [8] [fold] | Ka and Papp values on co-incubating with quercetin (MCT1 inhibitor) ([8]; in situ perfusion with quercetin) | IC50 in Caco-2 cells, fold greater than 5-FU [1] [fold] | Uptake in untreated cells (without butyric acid induction) [9] | Caco-2 uptake, fold higher than 5-FU [9] [fold] | membrane permeability AP → BL, fold greater than 5-FU [10] [fold] |
| --- | --- | --- | --- | --- | --- | --- | --- | --- | --- | --- | --- | --- | --- | --- | --- | --- | --- | --- | --- | --- |
| O=c1[nH]cc(F)c(=O)[nH]1 [5-FU, 5-Fluorouracil] | 77.8 ± 1.11 | 100 | 11200 | 4.8 | 0.29 ± 0.06 | inflammatory cell infiltration occurred in the duodenum, jejunum and ileum tissues | the liver cells were wrinkled, the nuclei were pyknotic | – | – | – | – | – | – | – | – | – | – | – | – | – |
| O=C(O)CCCCC(=O)OCn1cc(F)c(=O)[nH]c1=O [HDA-5-FU, Hexanedioic acid mono-(5-fluoro-2,4-dioxo-3,4-dihydro-2H-pyrimidin-1-ylmethyl) ester] | 500.8 ± 1.32 | – | – | – | – | – | – | 38.3 ± 0.1 | 143 ± 36.8 | No hydrolysis | 3.4 ± 0.2 | 9.7 ± 3 | 19.7 ± 5.1 | 1.1 | 1.1 | significantly decreased | 6.4 | significantly decreased | 2.2 | 8.5 |
| O=C(O)CCCCCCC(=O)OCn1cc(F)c(=O)[nH]c1=O [OA-5-FU, octanedioic acid mono-(5-fluoro-2,4-dioxo-3,4-dihydro-2H-pyrimidin-1-ylmethyl) ester] | 317.7 ± 1.1 | – | – | – | – | No significant toxicity | – | 36.8 ± 2.3 | 152 ± 13.1 | No hydrolysis | 1.2 ± 0.1 | < 0.25 | 15.3 ± 1.1 | 3.8 | 3.3 | – | 4.1 | significantly decreased | 5.5 | 13.1 |
